Reference: ChEMBL document CHEMBL1759837, “Studies on chemical modification and biology of a natural product, gambogic acid (III): determination of the essential pharmacophore for biological activity” (Eur J Med Chem, 2011)

Legend:
HepG2 = assay: Antiproliferative activity against human HepG2 cells after 24 hrs by MTT assay; type: functional, cell-based; conditions: HepG2, 24 h
Summary of the method: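 Tetrazolium MTT viability test; cells exposed to compound 24 h, absorbance read at 570 nm. Survival ratio = A treated / A control × 100%; IC50 is the concentration giving 50% loss of viability. Eight concentrations in two-fold dilutions, triplicate wells, mean of two separate experiments. Compounds dissolved in DMSO (0.01 mol/L stock); control wells received medium only.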

SMMC-7721 = assay: Antiproliferative activity against human SMMC7721 cells after 24 hrs by MTT assay; type: functional, cell-based; conditions: SMMC-7721, 24 h
Summary of the method: (§1)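 Cells grown at 37 °C in humidified 5% CO2 with benzylpenicillin and streptomycin. Compounds came from 0.01 mol/L DMSO stocks and were tested at eight two-fold dilutions in triplicate, with medium-only controls, for 24 h. MTT absorbance was read at 570 nm. Survival = A_treatment/A_control × 100. IC50 is the concentration giving 50% viability inhibition, as the mean of two separate experiments.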

BGC-823 = assay: Antiproliferative activity against human BGC823 cells after 24 hrs by MTT assay; type: functional, cell-based; conditions: BGC-823, 24 h; summary of the method: as §1
MCF7 = assay: Antiproliferative activity against human MCF7 cells after 24 hrs by MTT assay; type: functional, cell-based; conditions: MCF7, 24 h; summary of the method: as §1
[1] = tested on: Heps hepatoma (Mus musculus); assay: Antitumor activity against murine Heps hepatoma cells transplanted in Kunming mouse assessed as tumor growth inhibition at 20 mg/kg, iv administered 24 hrs after tumor implantation one dose per two day for total of four treatment measured after 24 hrs last postdose relative to control
Mus musculus = assay: Toxicity in Kunming mouse xenografted with human HepG2 cells assessed as change in body weight at 20 mg/kg, iv administered 24 hrs after tumor implantation one dose per two day for total of four treatment measured after 24 hrs last postdose (reference value: 20.90 +/- 1.29 g); conditions: in vivo

| Structure (SMILES) | IC50 (HepG2) | IC50 (SMMC-7721) | IC50 (BGC-823) | IC50 (MCF7) | inhibition in vivo at 20 mg/kg [1] | Activity (Mus musculus) |
| --- | --- | --- | --- | --- | --- | --- |
| CC(C)=CCC12OC(C)(C)C3CC(C=C4C(=O)c5cccc(O)c5OC431)C2=O (stereo not drawn) | 14.3 µM | 11.7 µM | 19.3 µM | 19.4 µM |  |  |
| CC(C)=CCC12OC(C)(C)C3CC(C=C4C(=O)CC(C)OC431)C2=O (stereo not drawn) | 95 µM | 147 µM | 81.1 µM | 68.3 µM |  |  |
| CC(C)=CCC[C@]1(C)C=Cc2c(O)c3c(c(CC=C(C)C)c2O1)O[C@]12C(=C[C@@H]4C[C@H]1C(C)(C)O[C@@]2(C/C=C(/C)C(=O)O)C4=O)C3=O [GAMBOGIC ACID] |  | 3.2 µM | 2.35 µM | 2.19 µM | 45.3% | 27.6 g |
